These results are taken from ChEMBL document CHEMBL3046055, “Synthesis and herbicidal activity of novel N-(2,2,2)-trifluoroethylpyrazole derivatives” (J Agric Food Chem, 2010).

The subject of series [1] is Digitaria sanguinalis. In words: Herbicidal activity against Digitaria sanguinalis (hairy crabgrass) assessed as inhibition of fresh weed plant weights at 600 g ai/ha using pre-emergence treatment protocol under greenhouse conditions relative to untreated control. It is filed as functional. An outline of the steps: (§1)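 Pre-emergence test in plastic pots kept in a greenhouse at 22-25 °C. Fresh weight of aerial plant parts was measured 20 days later, and percent inhibition calculated relative to water-sprayed controls. Metolachlor served as the positive control. Three replicates were run per concentration.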

The subject of series [2] is Portulaca oleracea. Put plainly: Herbicidal activity against Portulaca oleracea assessed as inhibition of root growth at […] measured 7 days post treatment. It is filed as functional. Also on record: dose or concentration left out as unconfirmed. Conditions: 168 h, read-out: GI.
Series [3] deals with Echinochloa crus-galli. In words: Herbicidal activity against Echinochloa crus-galli (barnyard grass) assessed as inhibition of fresh weed plant weights at 600 g ai/ha using pre-emergence treatment protocol under greenhouse conditions relative to untreated control. It is filed as functional. Put shortly: as §1
The subject of series [4] is Echinochloa crus-galli. In words: Herbicidal activity against Echinochloa crus-galli (barnyard grass) assessed as inhibition of root growth at […] measured 7 days post treatment. It is filed as functional. Also on record: dose or concentration left out as unconfirmed. The conditions noted are these: 168 h, read-out: GI.
Series [5] relates to Echinochloa crus-galli. In words: Herbicidal activity against Echinochloa crus-galli (barnyard grass) assessed as inhibition of shoot growth at […] measured 7 days post treatment. It is filed as functional. Also on record: dose or concentration left out as unconfirmed. Conditions: 168 h, read-out: GI.
Series [6] deals with Portulaca oleracea. In words: Herbicidal activity against Portulaca oleracea assessed as inhibition of shoot growth at […] measured 7 days post treatment. It is filed as functional. Conditions: 168 h, read-out: GI. Put shortly:
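Petri-dish agar assay. A 10 g/L stock of compound in acetone was mixed into molten agar; the untreated control was agar without compound. Seeds were placed on the agar surface and the cups were covered with glass lids. Incubation was 25 ± 1 °C, 50-55% RH, 12 h light/12 h dark, for 7 days. Root and shoot lengths were measured and growth inhibition calculated against the control, in three replicates.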

The subject of series [7] is Zea mays. In words: Toxicity against Zea mays var. SHEN DAN 17 (maize) assessed induction of crop injury at 1404 g ai/ha using pre-emergence treatment protocol under field trials conditions measured 30 days post soil treatment. It is filed as organism-based. Conditions: in vivo, other, 720 h.
A further series deals with Convolvulus arvensis. In words: Herbicidal activity against Convolvulus arvensis assessed as inhibition of fresh weed plant weights at 1404 g ai/ha using pre-emergence treatment protocol under field trials conditions measured 30 days post soil treatment relative to untreated control. It is filed as functional. Conditions: 720 h.
In series [8] the test system is Portulaca oleracea. Put plainly: Herbicidal activity against Portulaca oleracea assessed as inhibition of fresh weed plant weights at 1404 g ai/ha using pre-emergence treatment protocol under field trials conditions measured 30 days post soil treatment relative to untreated control. The conditions noted are these: 720 h. It is filed as functional.
The test system of series [9] is Eleusine indica. Put plainly: Herbicidal activity against Eleusine indica assessed as inhibition of fresh weed plant weights at 1404 g ai/ha using pre-emergence treatment protocol under field trials conditions measured 30 days post soil treatment relative to untreated control. It is filed as functional. The conditions noted are these: 720 h.
In series [10] the test system is Echinochloa crus-galli. In words: Herbicidal activity against Echinochloa crus-galli (barnyard grass) assessed as inhibition of fresh weed plant weights at 1404 g ai/ha using pre-emergence treatment protocol under field trials conditions measured 30 days post soil treatment relative to untreated control. It is filed as functional. Conditions: 720 h.
Series [11] has as its system Digitaria sanguinalis. In words: Herbicidal activity against Digitaria sanguinalis (hairy crabgrass) assessed as inhibition of fresh weed plant weights at 1404 g ai/ha using pre-emergence treatment protocol under field trials conditions measured 30 days post soil treatment relative to untreated control. The conditions noted are these: 720 h. It is filed as functional.

Series [12] relates to Zea mays. In words: Toxicity against Zea mays var. SHEN DAN 17 (maize) assessed as inhibition of fresh weed plant weights at 600 g ai/ha using pre-emergence treatment protocol under greenhouse conditions relative to untreated control. It is filed as organism-based. Conditions: in vivo, other. An outline of the steps: as §1
Series [13] has as its system Zea mays. In words: Toxicity against Zea mays var. SHEN DAN 17 (maize) assessed as inhibition of fresh weed plant weights at 300 g ai/ha using pre-emergence treatment protocol under greenhouse conditions relative to untreated control. It is filed as organism-based. Conditions: in vivo, other. An outline of the steps:
as §1

The subject of series [14] is Portulaca oleracea. In words: Herbicidal activity against Portulaca oleracea assessed as inhibition of fresh weed plant weights at 600 g ai/ha using pre-emergence treatment protocol under greenhouse conditions relative to untreated control. It is filed as functional. Put shortly:
as §1

For series [15], the system named is Portulaca oleracea. Put plainly: Herbicidal activity against Portulaca oleracea assessed as inhibition of fresh weed plant weights at 300 g ai/ha using pre-emergence treatment protocol under greenhouse conditions relative to untreated control. It is filed as functional. An outline of the steps: as §1
For series [16], the system named is Portulaca oleracea. Put plainly: Herbicidal activity against Portulaca oleracea assessed as inhibition of fresh weed plant weights at 150 g ai/ha using pre-emergence treatment protocol under greenhouse conditions relative to untreated control. It is filed as functional. Put shortly: as §1
The subject of series [17] is Echinochloa crus-galli. In words: Herbicidal activity against Echinochloa crus-galli (barnyard grass) assessed as inhibition of fresh weed plant weights at 300 g ai/ha using pre-emergence treatment protocol under greenhouse conditions relative to untreated control. It is filed as functional. An outline of the steps: as §1
In series [18] the test system is Echinochloa crus-galli. Put plainly: Herbicidal activity against Echinochloa crus-galli (barnyard grass) assessed as inhibition of fresh weed plant weights at 150 g ai/ha using pre-emergence treatment protocol under greenhouse conditions relative to untreated control. It is filed as functional. An outline of the steps:
as §1

The subject of series [19] is Digitaria sanguinalis. In words: Herbicidal activity against Digitaria sanguinalis (hairy crabgrass) assessed as inhibition of fresh weed plant weights at 300 g ai/ha using pre-emergence treatment protocol under greenhouse conditions relative to untreated control. It is filed as functional. An outline of the steps: as §1
Series [20] deals with Digitaria sanguinalis. In words: Herbicidal activity against Digitaria sanguinalis (hairy crabgrass) assessed as inhibition of fresh weed plant weights at 150 g ai/ha using pre-emergence treatment protocol under greenhouse conditions relative to untreated control. It is filed as functional. Put shortly:
as §1

Series [21] has as its system Eleusine indica. Put plainly: Herbicidal activity against Eleusine indica assessed as inhibition of fresh weed plant weights at 600 g ai/ha using pre-emergence treatment protocol under greenhouse conditions relative to untreated control. It is filed as functional. Put shortly:
as §1

For series [22], the system named is Eleusine indica. In words: Herbicidal activity against Eleusine indica assessed as inhibition of fresh weed plant weights at 300 g ai/ha using pre-emergence treatment protocol under greenhouse conditions relative to untreated control. It is filed as functional. Put shortly: as §1
For series [23], the system named is Eleusine indica. In words: Herbicidal activity against Eleusine indica assessed as inhibition of fresh weed plant weights at 150 g ai/ha using pre-emergence treatment protocol under greenhouse conditions relative to untreated control. It is filed as functional. Put shortly:
as §1

Series [24] relates to Brassica rapa subsp. oleifera. In words: Toxicity against Brassica rapa subsp. oleifera var. JING GUAN 1 assessed as inhibition of fresh weed plant weights at 600 g ai/ha using pre-emergence treatment protocol under greenhouse conditions relative to untreated control. It is filed as organism-based. Conditions: in vivo, other. Put shortly:
as §1

The test system of series [25] is Brassica rapa subsp. oleifera. Put plainly: Toxicity against Brassica rapa subsp. oleifera var. JING GUAN 1 assessed as inhibition of fresh weed plant weights at 300 g ai/ha using pre-emergence treatment protocol under greenhouse conditions relative to untreated control. It is filed as organism-based. The conditions noted are these: in vivo, other. An outline of the steps: as §1

Series [26] deals with Brassica rapa subsp. oleifera. In words: Toxicity against Brassica rapa subsp. oleifera var. JING GUAN 1 assessed as inhibition of fresh weed plant weights at 150 g ai/ha using pre-emergence treatment protocol under greenhouse conditions relative to untreated control. It is filed as organism-based. Conditions: in vivo, other. Put shortly:
as §1

Structures are written as SMILES.

Regarding `Cc1nn(CC(F)(F)F)c(CSC2=NOC(C)(C)C2)c1I`, the values for the inhibition at 600 g/ha in the series with Digitaria sanguinalis [1] and in the series on Echinochloa crus-galli [3] were 54% and 100%, respectively. The figures for the inhibition of growth in the series on Portulaca oleracea [2], with Echinochloa crus-galli [4] and in the series on Echinochloa crus-galli [5] were 81%, 86% and 89%, respectively. In addition, the inhibition of growth at 100000 µg/mL in the series on Portulaca oleracea [6] worked out at 62%.
Take `Cc1nn(CC(F)(F)F)c(CSC2=NOC(C)(C)C2)c1Br`: the values for the inhibition at 600 g/ha in the series on Digitaria sanguinalis [1] and in the series with Echinochloa crus-galli [3] were 74% and 82%, respectively. Besides, the values for the inhibition of growth in the series with Portulaca oleracea [2], with Echinochloa crus-galli [4] and with Echinochloa crus-galli [5] were 80%, 86% and 88%, respectively. The inhibition of growth at 100000 µg/mL in the series on Portulaca oleracea [6] was 54%.
In the case of `Cc1nn(CC(F)(F)F)c(CSC2=NOC(C)(C)C2)c1Cl`, the values for the inhibition at 600 g/ha in the series with Digitaria sanguinalis [1] and in the series on Echinochloa crus-galli [3] were 54% and 81%, respectively. Also, the inhibition of growth in the series on Portulaca oleracea [2] was found to be 75%; in the series on Echinochloa crus-galli [4], 89%; in the series with Echinochloa crus-galli [5], 88%. The inhibition of growth at 100000 µg/mL in the series on Portulaca oleracea [6] was 54%.
On to `Cc1nn(CC(F)(F)F)c(CS(=O)(=O)C2=NOC(C)(C)C2)c1Br`, for which the inhibition at 600 g/ha was 79% in the series with Digitaria sanguinalis [1] and 100% in the series on Echinochloa crus-galli [3]. Further, the inhibition of growth in the series with Portulaca oleracea [2] was determined as 80%; in the series with Echinochloa crus-galli [4], 74%; in the series on Echinochloa crus-galli [5] it was 81%. Also, the inhibition of growth at 100000 µg/mL in the series with Portulaca oleracea [6] stood at 62%.
For the compound `Cc1nn(CC(F)(F)F)c(CS(=O)(=O)C2=NOC(C)(C)C2)c1I`, the inhibition at 600 g/ha with Digitaria sanguinalis [1] is 90%; in the series with Echinochloa crus-galli [3] it was 100%. Further, the values for the inhibition of growth in the series on Portulaca oleracea [2], with Echinochloa crus-galli [4] and with Echinochloa crus-galli [5] were 75%, 63% and 84%, respectively. The inhibition of growth at 100000 µg/mL with Portulaca oleracea [6] amounted to 62%.
`CCc1cccc(C)c1N(C(=O)CCl)C(C)COC` (configuration not stated) [METOLACHOR] registered an Activity in the series with Zea mays [7] of 0%. Besides, the inhibition at 1404 g/ha was 47% with Convolvulus arvensis; 100% in the series with Portulaca oleracea [8]; 99% in the series on Eleusine indica [9]; 100% in the series on Echinochloa crus-galli [10]; 95% in the series on Digitaria sanguinalis [11]. Moreover, the “inhibition (INH)” value in the series on Zea mays [12] is listed as 2%; with Zea mays [13], 2%; in series [24] it was 11%; in [25], 9%; in [26], 0%. In addition, the inhibition at 600 g/ha in the series with Portulaca oleracea [14] is 60%; in the series with Eleusine indica [21] it was 97%; in the series on Digitaria sanguinalis [1] it was 90%; in the series with Echinochloa crus-galli [3], 50%. The inhibition at 300 g/ha with Portulaca oleracea [15] is 57%; in the series on Echinochloa crus-galli [17], 39%; in the series on Digitaria sanguinalis [19], 76%; in the series with Eleusine indica [22], 98%. Also, the inhibition at 150 g/ha in the series with Portulaca oleracea [16] came to 36%; in the series on Echinochloa crus-galli [18], 25%; in the series with Digitaria sanguinalis [20] it was 43%; with Eleusine indica [23] it was 84%. The inhibition of growth in the series on Portulaca oleracea [2] was found to be 74%; in the series on Echinochloa crus-galli [4], 80%; in the series on Echinochloa crus-galli [5], 88%. In addition, in the series on Portulaca oleracea [6], the inhibition of growth at 100000 µg/mL came out at 62%.
